Measured values as given in ChEMBL document CHEMBL4613292, “5,6-Dihydroxypyrimidine Scaffold to Target HIV-1 Nucleocapsid Protein” (ACS Med Chem Lett, 2020).

Assays:
[1] = (§1) Inhibition of HIV1 Nucleocapsid protein (11 to 55 residues) assessed as reduction in NC-induced cTAR DNA destabilization by measuring intrinsic fluorescence using Alexa488-5'-cTAR-3'-Dabcyl oligonucleotide as substrate at 20 degree C incubated for 15 mins by fluorescence assay; design: species or system Human immunodeficiency virus 1
Summary of the method: (§2)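 Fluorescence NC-inhibition assay following destabilisation of cTAR DNA, the complement of the HIV-1 transactivation response element, dual-labelled with Alexa488 dye and Dabcyl quencher. NC protein at 1 μM, so the lowest measurable IC50 is 0.5 μM.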

[2] = test system: Human immunodeficiency virus 1; assay: as §1; summary of the method: as §2
[3] = (§3) Selectivity index, ratio of CC50 for human HeLa cells assessed as reduction in cell viability to EC50 for wild-type HIV1 NL4-3 infected in human TZM-bl cells infected with supernatants from virus-infected human MT2 cells treated with compound for 48 to 72 hrs assessed as reduction in viral replication after 2 days by bright Glo-luciferase reporter gene assay based BiCycle assay; type: toxicity; conditions: read-out: Ratio CC50/EC50
Summary of the method: (§4)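 Selectivity index is CC50 from the respective cytotoxicity assay (HeLa or PBMC) divided by EC50 from the two-round MT-2/TZM-bl NL4-3 assay.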

[4] = Half life in mouse plasma at 3 uM by LC-MS/MS analysis; type: ADME, cell-free
[5] = test system: Human immunodeficiency virus 1; assay: as §1, with “Ratio” for “Inhibition”, “of IC50 for NRTI-resistant HIV1 7401 Nucleocapsid protein (11 to 55 residues) using Alexa488-5'-cTAR-3'-Dabcyl oligonucleotide as substrate to IC50 for” for “of”
[6] = test system: Human immunodeficiency virus 1; assay: Antiviral activity against NRTI-resistant HIV1 7401; type: functional, organism-based; conditions: Human immunodeficiency virus 1, 7401
[7] = Selectivity index, ratio of CC50 for human PBMC cells stimulated with phytohemagglutinin and interleukin-2 assessed as reduction in cell viability measured after 7 days by MTS assay to EC50 for wild-type HIV1 NL4-3 infected in human TZM-bl cells infected with supernatants from virus-infected human MT2 cells treated with compound for 48 to 72 hrs assessed as reduction in viral replication after 2 days by bright Glo-luciferase reporter gene assay based BiCycle assay; type: toxicity; conditions: read-out: Ratio CC50/EC50; summary of the method: as §4
[8] = test system: Human immunodeficiency virus 1; assay: as §1, with “Ratio” for “Inhibition”, “of IC50 for NNRTI-resistant HIV1 12231 Nucleocapsid protein (11 to 55 residues) using Alexa488-5'-cTAR-3'-Dabcyl oligonucleotide as substrate to IC50 for” for “of”
[9] = Cytotoxicity against phytohemagglutinin and interleukin-2-stimulated human PBMC cells assessed as reduction in cell viability measured after 7 days by MTS assay; type: cell-based
Cytochrome P450 3A4 = Cytochrome P450 3A4 (Homo sapiens, UniProt P08684); assay: Inhibition of human microsomal CYP3A4 expressed in baculovirus infected insect cells using luciferin-IPA as substrate preincubated with enzyme/substrate mixture for 30 mins followed by further incubation with NADPH for 30 mins by CYP450 luciferase Glo assay; type: ADME
[10] = Cytotoxicity against human HeLa cells assessed as reduction in cell viability; type: cell-based
[11] = test system: Human immunodeficiency virus 1; assay: as §1, with “Ratio” for “Inhibition”, “of IC50 for INI-resistant HIV1 11845 Nucleocapsid protein (11 to 55 residues) using Alexa488-5'-cTAR-3'-Dabcyl oligonucleotide as substrate to IC50 for” for “of”
Cytochrome P450 2D6 = Cytochrome P450 2D6 (Homo sapiens, UniProt P10635); assay: Inhibition of human microsomal CYP2D6 expressed in baculovirus infected insect cells using luciferin-ME as substrate preincubated with enzyme/substrate mixture for 30 mins followed by further incubation with NADPH for 30 mins by CYP450 luciferase Glo assay; type: ADME
[12] = Clearance in C57BL/6 mouse at 2 mg/kg, iv or 5 mg/kg, po administered as single dose measured up to 24 hrs by LC-MS/MS analysis; type: ADME, organism-based; conditions: in vivo
[13] = Oral bioavailability in C57BL/6 mouse at 5 mg/kg administered as single dose measured up to 24 hrs by LC-MS/MS analysis; type: ADME, organism-based; conditions: in vivo
Summary of the method: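 C57BL/6 mice were dosed 5 mg/kg orally, with a 2 mg/kg iv reference arm. Plasma was sampled at eight time points up to 24 h.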

Cytochrome P450 1A2 = target: T1, Cytochrome P450 1A2 (Homo sapiens, UniProt P05177); assay: Inhibition of human microsomal CYP1A2 expressed in baculovirus infected insect cells using luciferin-1A2 as substrate preincubated with enzyme-substrate mixture for 30 mins followed by further incubation with NADPH for 30 mins by CYP450 luciferase Glo assay; type: ADME
T1 sequence (P05177 whole entry): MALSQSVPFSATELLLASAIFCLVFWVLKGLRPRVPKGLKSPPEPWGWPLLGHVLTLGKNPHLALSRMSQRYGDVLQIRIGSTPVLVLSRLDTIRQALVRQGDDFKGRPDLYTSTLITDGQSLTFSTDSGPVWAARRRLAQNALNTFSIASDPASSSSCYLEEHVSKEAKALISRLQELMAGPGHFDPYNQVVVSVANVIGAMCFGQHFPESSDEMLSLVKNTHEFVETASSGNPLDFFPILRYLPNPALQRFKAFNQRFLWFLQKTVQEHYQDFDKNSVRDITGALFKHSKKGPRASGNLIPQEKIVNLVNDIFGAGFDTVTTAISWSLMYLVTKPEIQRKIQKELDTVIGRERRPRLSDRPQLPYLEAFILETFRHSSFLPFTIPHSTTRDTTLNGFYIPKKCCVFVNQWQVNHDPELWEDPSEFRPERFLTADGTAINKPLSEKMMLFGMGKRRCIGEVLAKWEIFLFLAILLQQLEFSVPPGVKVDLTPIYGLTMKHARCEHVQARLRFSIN

[14] = test system: Human immunodeficiency virus 1; assay: as §3, with “Antiviral activity against” for “Selectivity index, ratio of CC50 for human HeLa cells assessed as reduction in cell viability to EC50 for”; type: functional, organism-based; conditions: Human immunodeficiency virus 1, NL4-3, TZM
Summary of the method: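 Two-round cell assay over the full replication cycle: MT-2 T cells are infected with wild-type reference strain NL4-3 in the first round, and reporter TZM-bl cells are infected in the second round. Values are given as mean ± deviation.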

[15] = Half life in human plasma at 3 uM by LC-MS/MS analysis; type: ADME, cell-free
[16] = Volume of distribution at steady state in C57BL/6 mouse at 2 mg/kg, iv or 5 mg/kg, po administered as single dose measured up to 24 hrs by LC-MS/MS analysis; type: ADME, organism-based; conditions: in vivo, read-out: Vdss
[17] = Half life in C57BL/6 mouse at 2 mg/kg, iv or 5 mg/kg, po administered as single dose measured up to 24 hrs by LC-MS/MS analysis; type: ADME, organism-based; conditions: in vivo
[18] = target: Voltage-gated inwardly rectifying potassium channel KCNH2 (Homo sapiens, UniProt Q12809); assay: Displacement of Tracer Red from human ERG measured after 4 hrs by fluorescence polarization assay
[19] = Half life in mouse hepatocytes at 3 uM by LC-MS/MS analysis; type: ADME, cell-based, Hepatocyte
[20] = Half life in human hepatocytes at 3 uM by LC-MS/MS analysis; type: ADME, cell-based, Hepatocyte
[21] = test system: Human immunodeficiency virus 1; assay: Antiviral activity against INI-resistant HIV1 11845; type: functional, organism-based; conditions: Human immunodeficiency virus 1, 11845
[22] = test system: Human immunodeficiency virus 1; assay: Antiviral activity against PI-resistant HIV1 11808; type: functional, organism-based; conditions: Human immunodeficiency virus 1, 11808
[23] = test system: Human immunodeficiency virus 1; assay: Antiviral activity against NNRTI-resistant HIV1 12231; type: functional, organism-based; conditions: Human immunodeficiency virus 1, 12231
[24] = test system: Human immunodeficiency virus 1; assay: as §1, with “Ratio” for “Inhibition”, “of IC50 for PI-resistant HIV1 11808 Nucleocapsid protein (11 to 55 residues) using Alexa488-5'-cTAR-3'-Dabcyl oligonucleotide as substrate to IC50 for” for “of”

Cytochrome P450 2D6, sequence (P10635 whole entry): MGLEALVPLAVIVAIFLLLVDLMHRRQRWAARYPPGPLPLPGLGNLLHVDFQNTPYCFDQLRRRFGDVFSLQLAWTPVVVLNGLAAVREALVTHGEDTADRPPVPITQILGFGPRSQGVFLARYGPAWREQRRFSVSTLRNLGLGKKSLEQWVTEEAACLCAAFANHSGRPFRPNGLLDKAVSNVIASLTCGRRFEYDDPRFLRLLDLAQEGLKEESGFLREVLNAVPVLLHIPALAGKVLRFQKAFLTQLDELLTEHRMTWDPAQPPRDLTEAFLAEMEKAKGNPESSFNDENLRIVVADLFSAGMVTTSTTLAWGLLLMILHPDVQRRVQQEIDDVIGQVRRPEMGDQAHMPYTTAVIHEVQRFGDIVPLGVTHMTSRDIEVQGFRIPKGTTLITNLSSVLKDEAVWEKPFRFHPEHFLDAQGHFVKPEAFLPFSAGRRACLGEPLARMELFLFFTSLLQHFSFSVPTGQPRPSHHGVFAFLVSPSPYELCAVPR
Voltage-gated inwardly rectifying potassium channel KCNH2, sequence (Q12809 whole entry): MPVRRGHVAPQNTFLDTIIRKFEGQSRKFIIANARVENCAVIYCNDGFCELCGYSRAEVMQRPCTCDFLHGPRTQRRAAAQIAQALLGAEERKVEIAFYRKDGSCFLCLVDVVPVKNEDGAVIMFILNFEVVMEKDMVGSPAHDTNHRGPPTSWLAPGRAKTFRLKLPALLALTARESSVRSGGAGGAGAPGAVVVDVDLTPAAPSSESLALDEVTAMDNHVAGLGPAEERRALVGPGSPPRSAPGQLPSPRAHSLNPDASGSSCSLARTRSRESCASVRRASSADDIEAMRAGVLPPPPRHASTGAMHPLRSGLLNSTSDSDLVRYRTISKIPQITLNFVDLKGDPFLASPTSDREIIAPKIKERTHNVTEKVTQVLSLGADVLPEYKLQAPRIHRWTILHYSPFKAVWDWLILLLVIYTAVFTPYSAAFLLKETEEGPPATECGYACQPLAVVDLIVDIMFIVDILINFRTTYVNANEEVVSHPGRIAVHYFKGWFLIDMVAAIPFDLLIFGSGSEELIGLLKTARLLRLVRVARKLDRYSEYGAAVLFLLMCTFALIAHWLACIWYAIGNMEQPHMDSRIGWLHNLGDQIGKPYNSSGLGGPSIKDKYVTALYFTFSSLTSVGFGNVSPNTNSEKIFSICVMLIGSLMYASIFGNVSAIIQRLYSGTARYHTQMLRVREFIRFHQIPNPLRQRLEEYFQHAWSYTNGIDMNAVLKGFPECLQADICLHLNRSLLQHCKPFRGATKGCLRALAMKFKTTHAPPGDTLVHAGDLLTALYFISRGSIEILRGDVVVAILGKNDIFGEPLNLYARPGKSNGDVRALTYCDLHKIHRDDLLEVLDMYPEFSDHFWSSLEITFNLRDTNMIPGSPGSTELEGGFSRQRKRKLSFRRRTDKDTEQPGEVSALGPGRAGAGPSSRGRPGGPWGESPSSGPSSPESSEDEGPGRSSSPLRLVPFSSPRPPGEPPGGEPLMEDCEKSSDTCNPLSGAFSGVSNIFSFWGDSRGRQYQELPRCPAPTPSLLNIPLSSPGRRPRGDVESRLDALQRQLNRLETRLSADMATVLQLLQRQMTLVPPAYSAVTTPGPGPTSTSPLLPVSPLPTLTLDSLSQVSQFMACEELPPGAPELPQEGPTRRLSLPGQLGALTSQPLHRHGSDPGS
Cytochrome P450 3A4, sequence (P08684 whole entry): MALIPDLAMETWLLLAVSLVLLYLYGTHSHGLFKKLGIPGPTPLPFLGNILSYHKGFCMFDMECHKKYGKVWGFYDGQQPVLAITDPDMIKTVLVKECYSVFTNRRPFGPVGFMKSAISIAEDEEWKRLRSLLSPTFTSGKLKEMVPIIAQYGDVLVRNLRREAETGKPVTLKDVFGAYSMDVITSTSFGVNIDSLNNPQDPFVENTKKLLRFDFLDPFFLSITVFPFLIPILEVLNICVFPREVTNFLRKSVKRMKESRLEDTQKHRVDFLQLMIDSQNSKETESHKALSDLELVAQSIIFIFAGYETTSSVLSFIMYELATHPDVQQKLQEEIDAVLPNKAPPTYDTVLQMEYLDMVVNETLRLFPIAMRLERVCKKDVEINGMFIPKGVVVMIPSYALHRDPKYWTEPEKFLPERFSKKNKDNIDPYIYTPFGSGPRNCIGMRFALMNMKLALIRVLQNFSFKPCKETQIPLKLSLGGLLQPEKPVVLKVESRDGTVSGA

Compound	IC50 [1]	selectivity ratio [3]	selectivity ratio at 7 days [7]	CC50 at 168 h [9]	CC50 [10]	EC50 [14]	IC50 ([1]; read-out: IC50)	further results
CC(C)(C)c1nc(O)c(O)c(C(=O)NCC2CCCCC2)n1	Not Active							
C[C@@H](NC(=O)c1nc(-c2cccc(C(F)(F)F)n2)nc(O)c1O)C1CCCCC1								IC35 [2]: 20 µM
C[C@@H](NC(=O)c1nc(-c2ncccc2C(F)(F)F)nc(O)c1O)C1CCCCC1								IC35 [2]: 20 µM
C[C@@H](NC(=O)c1nc(-c2cc(Cl)ccn2)nc(O)c1O)C1CCCCC1		30	25	2.5 µM	3 µM	0.1 µM	2 µM	half-life at 3 µM [4]: > 6 h; Ratio IC50 [5]: 0.1; EC50 [6]: 0.01 µM; Ratio IC50 [8]: 0.8; IC50 (Cytochrome P450 3A4): > 30 µM; Ratio IC50 [11]: 0.7; IC50 (Cytochrome P450 2D6): > 30 µM; clearance [12]: 37.1 mL/min/kg; bioavailability [13]: 40%; IC50 (Cytochrome P450 1A2): > 30 µM; half-life at 3 µM [15]: > 6 h; Vd [16]: 1.2 L/kg; half-life [17]: 3.1 h; IC50 [18]: > 30 µM; half-life at 3 µM [19]: 1.7 h; half-life at 3 µM [20]: > 4 h; EC50 [21]: 0.07 µM; EC50 [22]: 0.02 µM; EC50 [23]: 0.08 µM; Ratio IC50 [24]: 0.2
CCNC(=O)c1nc(-c2ccccn2)nc(O)c1O	Not Active							
C[C@@H](NC(=O)c1nc(-c2ccccn2)nc(O)c1O)C1CCCCC1		5	4	3 µM	3.2 µM	0.7 µM	42 µM	
O=C(NC1CCCCC1)c1nc(-c2ccccn2)nc(O)c1O							300 µM	
Cc1ccnc(-c2nc(O)c(O)c(C(=O)N[C@H](C)C3CCCCC3)n2)c1		13	16	3.1 µM	2.7 µM	0.2 µM	8 µM	
O=C(NCCC1CCCCC1)c1nc(-c2ccccn2)nc(O)c1O		2	5	11 µM	4.2 µM	2.3 µM	38 µM	
Cc1ccnc(-c2nc(O)c(O)c(C(=O)N[C@@H](C)C3CCCCC3)n2)c1							41 µM	
O=C(NCC1CCCCC1)c1nc(-c2cccnc2)nc(O)c1O	Not Active							
CC(Cc1ccc(O)c(O)c1)C(C)Cc1ccc(O)c(O)c1 (stereo not drawn) [NORDIHYDROGUAIARETIC ACID]							26 µM	
O=C(NCC1CCCCC1)c1nc(-c2ccncc2)nc(O)c1O	Not Active							
